According to ChEMBL document CHEMBL4364279, “Design, synthesis, in-silico and biological evaluation of novel chalcone-O-carbamate derivatives as multifunctional agents for the treatment of Alzheimer's disease” (Eur J Med Chem, 2019):
The source made the active and inactive calls. The rule behind the calls is not given here.

Columns and labels:
[1] = target: T1, Amine oxidase [flavin-containing] A (Homo sapiens, UniProt P21397); assay: Inhibition of recombinant human MAO-A expressed in baculovirus infected BTI insect cells at 12.5 uM using kynuramine as substrate measured after 30 mins by fluorescence based assay relative to control; conditions: 0.5 h
T1 sequence (P21397 whole entry): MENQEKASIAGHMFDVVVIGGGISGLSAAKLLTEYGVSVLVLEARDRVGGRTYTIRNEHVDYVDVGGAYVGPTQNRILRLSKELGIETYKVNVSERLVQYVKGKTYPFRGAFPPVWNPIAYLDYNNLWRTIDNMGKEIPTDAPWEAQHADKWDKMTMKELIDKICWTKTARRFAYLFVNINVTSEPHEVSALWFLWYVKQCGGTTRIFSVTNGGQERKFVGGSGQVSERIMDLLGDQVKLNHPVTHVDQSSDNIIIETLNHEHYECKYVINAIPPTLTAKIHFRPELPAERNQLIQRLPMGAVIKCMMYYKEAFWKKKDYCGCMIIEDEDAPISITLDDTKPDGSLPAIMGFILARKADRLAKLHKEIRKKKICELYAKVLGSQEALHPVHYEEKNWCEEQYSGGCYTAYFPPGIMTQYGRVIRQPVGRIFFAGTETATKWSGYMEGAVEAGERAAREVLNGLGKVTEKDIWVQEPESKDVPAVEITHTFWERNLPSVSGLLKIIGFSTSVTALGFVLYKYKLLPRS

[2] = Antioxidant activity assessed as trolox equivalents of AAPH radical scavenging activity preincubated for 15 mins followed by AAPH addition and measured every minute for 90 mins by ORAC-FL assay; assay type: functional
[3] = target: Amyloid-beta precursor protein (Homo sapiens) (UniProt P05067); assay: Inhibition of self-induced amyloid beta (1 to 42) (unknown origin) aggregation at 25 uM after 24 hrs by thioflavin-T based fluorescence assay relative to control
Cholinesterase = Cholinesterase (Equus caballus, UniProt P81908); assay: Inhibition of equine serum BuChE using S-butyrylthiocholine iodide as susbtrate preincubated for 6 mins followed by substrate addition measured up to 3 mins by Ellman's method
[4] = target: Acetylcholinesterase (AChE) (Electrophorus electricus, UniProt O42275); assay: Inhibition of electric eel AChE at 25 uM using acetylthiocholine iodide as substrate incubated for 15 mins by Ellman's method relative to control; conditions: electric eel acetylcholinesterase (isolated enzyme), probe acetylthiocholine iodide
[5] = target: T2, Amine oxidase [flavin-containing] B (Homo sapiens, UniProt P27338); assay: biochemical; assay type: cell-based
T2 sequence (P27338 whole entry): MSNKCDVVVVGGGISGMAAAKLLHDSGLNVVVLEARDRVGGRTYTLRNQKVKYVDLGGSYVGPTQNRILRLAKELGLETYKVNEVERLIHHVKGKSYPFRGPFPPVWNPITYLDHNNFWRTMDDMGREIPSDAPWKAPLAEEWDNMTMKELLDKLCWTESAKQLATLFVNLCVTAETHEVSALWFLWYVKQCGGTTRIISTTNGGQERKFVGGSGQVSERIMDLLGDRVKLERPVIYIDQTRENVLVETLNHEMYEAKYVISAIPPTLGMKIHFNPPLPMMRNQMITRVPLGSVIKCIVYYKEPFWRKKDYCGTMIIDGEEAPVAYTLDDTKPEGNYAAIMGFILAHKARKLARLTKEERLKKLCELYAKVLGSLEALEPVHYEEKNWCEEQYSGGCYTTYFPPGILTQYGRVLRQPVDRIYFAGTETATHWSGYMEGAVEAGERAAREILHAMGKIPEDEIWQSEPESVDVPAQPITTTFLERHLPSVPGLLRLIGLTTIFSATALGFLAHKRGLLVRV

[6] = Inhibition of Cu2+-induced amyloid beta (1 to 42 residues) (unknown origin) aggregation at 25 uM after 24 hrs by thioflavin-T based fluorescence assay relative to control
In short: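 Aβ1-42 (25 µM) and Cu2+ (25 µM) incubated at 37 °C for 24 h with or without compound (25 µM). ThT (5 µM in 50 mM glycine-NaOH, pH 8.5) then added; fluorescence read at ex 446/em 490 nm. Inhibition = (1−IFi/IFc)×100 after background subtraction. Three independent experiments.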

[7] = Disaggregation of Cu2+ induced preformed fibrils of amyloid beta (1 to 42) (unknown origin) at 25 uM preincubated with Cu2+ for 24 hrs followed by compound addition and measured after 24 hrs by thioflavin-T based fluorescence assay relative to control
In short: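 Aβ1-42 (25 µM) and Cu2+ (25 µM) preincubated at 37 °C for 24 h, then compound (25 µM) added and incubated a further 24 h at 37 °C. ThT (5 µM in 50 mM glycine-NaOH, pH 8.5) added; fluorescence at ex 446/em 490 nm, background subtracted, % vs no-compound control. Three independent experiments.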

[8] = target: Cholinesterase (Equus caballus) (UniProt P81908); assay: Reversible inhibition of equine serum BuChE assessed as enzyme activity at IC50 using butyrylthiocholine iodide as substrate by Ellman's method relative to control; set-up: scale not given: the % may be the effect or the level left
[9] = target: Cholinesterase (Equus caballus) (UniProt P81908); assay: Reversible inhibition of equine serum BuChE assessed as enzyme activity at 0.1 times IC50 using butyrylthiocholine iodide as substrate measured at 120 mins by Ellman's method relative to control; set-up: scale not given: the % may be the effect or the level left
In short: (§1)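 Reversibility tested by recovery of equine serum BuChE activity after dilution of inhibitor, with activity monitored over time up to 240 min by the Ellman method (DTNB read at 412 nm). Activity expressed relative to untreated control. Three independent experiments.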

Mus musculus [10] = assay: Effect on total arm entries in Kunming mouse model of scopolamine-induced cognitive impairment in at 6 mg/kg, ig pretreated for 30 min followed by scopolamine challenge and measured after 30 mins by Y-maze test; assay type: ADME, organism-based; conditions: in vivo, po, 0.5 h
[11] = target: Cholinesterase (Equus caballus) (UniProt P81908); assay: Reversible inhibition of equine serum BuChE assessed as enzyme activity at 0.1 times IC50 using butyrylthiocholine iodide as substrate by Ellman's method relative to control; set-up: scale not given: the % may be the effect or the level left; in short: as §1
Mus musculus [12] = assay: Reversal of scopolamine-induced memory cognitive memory impairment in Kunming mouse assessed as change in spontaneous alteration behavior at 6 mg/kg, ig pretreated for 30 mins followed by scopolamine challenge and after 30 mins by Y-maze test (reference value: 45.6%); assay type: functional
[13] = target: Cholinesterase (Equus caballus) (UniProt P81908); assay: Inhibition of equine serum BuChE at 25 uM using S-butyrylthiocholine iodide as susbtrate preincubated for 6 mins followed by substrate addition measured up to 3 mins by Ellman's method
in vitro = conditions: PAMPA, pH 7.4
[14] = Metal chelating activity of the compound assessed as formation of Zn2+-compound complex at 37.5 uM after 30 mins by UV-vis absorption spectra analysis
In short: (§2)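 Metal binding examined by plate-reader absorbance scan using CuCl2, ZnCl2, AlCl3, FeSO4, CuCl and Fe(NO3)3 as metal sources.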

[15] = Metal chelating activity of the compound assessed as formation of Cu2+-compound complex at 37.5 uM after 30 mins by UV-vis absorption spectra analysis; in short: as §2
PC-12 [16] = assay: Neuroprotective activity against H2O2-induced cell death in rat PC12 cells assessed as cell viability at 10 uM pretreated for 2 hrs followed by H2O2 addition measured after 30 mins by MTT assay (reference value: 49.6%); assay type: functional; conditions: read-out: Activity
[17] = Metal chelating activity of the compound assessed as formation of Fe2+-compound complex at 37.5 uM after 30 mins by UV-vis absorption spectra analysis; in short: as §2
PC-12 [18] = assay: Neuroprotective activity against H2O2-induced cell death in rat PC12 cells assessed as cell viability at 1 uM pretreated for 2 hrs followed by H2O2 addition measured after 30 mins by MTT assay (reference value: 49.6%); assay type: functional; conditions: read-out: Activity
[19] = Metal chelating activity of the compound assessed as formation of Al3+-compound complex at 37.5 uM after 30 mins by UV-vis absorption spectra analysis; in short: as §2

Chain of Amyloid-beta precursor protein (Homo sapiens) (P05067 whole entry): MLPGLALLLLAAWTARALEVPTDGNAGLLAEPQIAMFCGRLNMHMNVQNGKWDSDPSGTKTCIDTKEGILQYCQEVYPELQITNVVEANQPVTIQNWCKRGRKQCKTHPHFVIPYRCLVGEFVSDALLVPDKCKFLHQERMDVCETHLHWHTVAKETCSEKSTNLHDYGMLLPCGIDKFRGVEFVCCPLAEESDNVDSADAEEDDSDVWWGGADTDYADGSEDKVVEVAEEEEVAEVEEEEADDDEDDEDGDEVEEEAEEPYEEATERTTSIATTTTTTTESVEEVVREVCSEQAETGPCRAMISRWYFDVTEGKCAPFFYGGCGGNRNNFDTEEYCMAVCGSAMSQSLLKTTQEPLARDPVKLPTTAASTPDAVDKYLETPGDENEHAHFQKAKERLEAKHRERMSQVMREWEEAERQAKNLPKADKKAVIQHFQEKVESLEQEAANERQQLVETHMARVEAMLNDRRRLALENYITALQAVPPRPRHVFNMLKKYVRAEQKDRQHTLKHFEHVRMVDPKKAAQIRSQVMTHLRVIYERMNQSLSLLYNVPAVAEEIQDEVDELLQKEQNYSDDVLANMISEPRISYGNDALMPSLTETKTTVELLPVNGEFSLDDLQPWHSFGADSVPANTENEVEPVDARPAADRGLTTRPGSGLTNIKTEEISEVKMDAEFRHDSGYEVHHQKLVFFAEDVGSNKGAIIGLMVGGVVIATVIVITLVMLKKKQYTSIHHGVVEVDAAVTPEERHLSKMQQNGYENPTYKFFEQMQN
Chain of Cholinesterase (Equus caballus) (P81908 whole entry): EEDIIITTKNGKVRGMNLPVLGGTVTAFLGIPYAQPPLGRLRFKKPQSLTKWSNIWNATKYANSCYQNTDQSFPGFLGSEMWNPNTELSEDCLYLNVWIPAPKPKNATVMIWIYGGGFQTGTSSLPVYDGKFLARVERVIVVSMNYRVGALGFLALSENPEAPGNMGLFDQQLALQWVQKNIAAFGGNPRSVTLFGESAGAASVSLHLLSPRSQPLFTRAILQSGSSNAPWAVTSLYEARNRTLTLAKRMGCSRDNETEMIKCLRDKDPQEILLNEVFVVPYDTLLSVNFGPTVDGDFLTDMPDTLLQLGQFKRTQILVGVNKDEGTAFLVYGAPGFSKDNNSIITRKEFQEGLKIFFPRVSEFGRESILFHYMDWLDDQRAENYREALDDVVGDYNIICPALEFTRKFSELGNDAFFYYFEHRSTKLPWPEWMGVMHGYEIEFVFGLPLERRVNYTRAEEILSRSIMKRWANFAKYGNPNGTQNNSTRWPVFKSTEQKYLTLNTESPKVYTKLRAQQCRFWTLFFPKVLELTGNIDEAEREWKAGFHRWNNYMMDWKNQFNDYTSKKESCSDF
Chain of Cholinesterase (P81908 whole entry): as above
Chain of Acetylcholinesterase (AChE) (O42275 whole entry): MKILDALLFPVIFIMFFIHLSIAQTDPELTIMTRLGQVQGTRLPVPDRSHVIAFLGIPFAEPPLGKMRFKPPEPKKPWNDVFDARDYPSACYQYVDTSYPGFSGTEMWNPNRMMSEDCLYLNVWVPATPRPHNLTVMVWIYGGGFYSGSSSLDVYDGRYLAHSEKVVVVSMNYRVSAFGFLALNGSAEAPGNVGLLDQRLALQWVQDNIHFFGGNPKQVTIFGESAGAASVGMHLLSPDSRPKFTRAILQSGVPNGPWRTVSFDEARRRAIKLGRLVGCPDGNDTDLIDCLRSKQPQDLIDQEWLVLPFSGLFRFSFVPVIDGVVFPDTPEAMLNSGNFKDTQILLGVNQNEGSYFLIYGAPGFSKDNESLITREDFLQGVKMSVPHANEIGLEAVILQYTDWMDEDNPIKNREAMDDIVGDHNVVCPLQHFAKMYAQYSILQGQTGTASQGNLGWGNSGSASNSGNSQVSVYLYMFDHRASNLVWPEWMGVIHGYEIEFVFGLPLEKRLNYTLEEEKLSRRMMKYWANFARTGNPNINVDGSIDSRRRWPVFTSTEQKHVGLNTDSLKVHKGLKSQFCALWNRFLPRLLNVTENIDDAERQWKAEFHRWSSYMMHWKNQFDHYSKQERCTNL

Compound | inhibition at 12.5 µM [1] [%] | Activity [2] [µMequiv/µM] | inhibition [3] [%] | IC50 (Cholinesterase) [µM] | inhibition at 0.25 h, 25 µM [4] [%] | IC50 [5] [µM] | also measured
CON(C)C(=O)Oc1cccc(/C=C/C(=O)c2ccccc2O)c1 | 33.8 | 1.2 | 61.4 | 3.2 | 30.4 | 2.6 | –
O=C(/C=C/c1cccc(OC(=O)N(c2ccccc2)c2ccccc2)c1)c1ccccc1O | 18.2 | 1.1 | – | 56.2 | 18.9 | 4.9 | –
COc1cc(/C=C/C(=O)CC(=O)/C=C/c2ccc(O)c(OC)c2)ccc1O | – | – | – | – | – | – | inhibition [6]: 73.4%; Activity [7]: 58.2%
O=C(/C=C/c1cccc(OC(=O)N2CCOCC2)c1)c1ccccc1O | 17.4 | 1.2 | – | 5.1 | 24.3 | 3.1 | –
CCN(CC)C(=O)Oc1cccc(/C=C/C(=O)c2ccccc2OC(=O)N(CC)CC)c1 | 21.1 | 0.31 | 51.5 | 3.1 | 21.9 | 3.3 | –
CN(C)C(=O)Oc1cccc(/C=C/C(=O)c2ccccc2OC(=O)N(C)C)c1 | 18.9 | 0.32 | – | 4.5 | 11.7 | 2.9 | –
CON(C)C(=O)Oc1cccc(/C=C/C(=O)c2ccccc2OC(=O)N(C)OC)c1 | 10.3 | 0.32 | 49.9 | 1.5 | 45.4 | 4.6 | –
COc1cc2c(cc1OC)C(=O)C(CC1CCN(Cc3ccccc3)CC1)C2 (stereo unspecified) | – | – | – | – | – | – | Activity [8]: 54.1%; Activity [9]: 104%
O=C(/C=C/c1cccc(OC(=O)N(c2ccccc2)c2ccccc2)c1)c1ccccc1OC(=O)N(c1ccccc1)c1ccccc1 | 18.2 | 0.33 | – | 42.6 | 27.1 | 6.3 | –
CCN(C)C(=O)Oc1cccc([C@H](C)N(C)C)c1 [RIVASTIGMINE] | – | – | – | – | – | – | Activity [8]: 49.8%; Activity [9]: 71.6%; Activity (Mus musculus [10]): Non-Toxic; Activity [11]: 46.9%; Activity (Mus musculus [12]): 65.3%
O=C(/C=C/c1cccc(OC(=O)N2CCOCC2)c1)c1ccccc1OC(=O)N1CCOCC1 | 20.9 | 0.32 | 49.2 | 2 | 20.8 | 5.2 | –
O=C(/C=C/c1cccc(O)c1)c1ccccc1O | 28.1 | 2.6 | 70.6 | – | 23.3 | 1.1 | inhibition [13]: 28.9%
CCN(CC)C(=O)Oc1cccc(/C=C/C(=O)c2ccccc2O)c1 | 38.1 | 1.3 | – | 4.8 | 16.9 | 1.8 | –
CCN(C)C(=O)Oc1cccc(/C=C/C(=O)c2ccccc2OC(=O)N(C)CC)c1 | 28.4 | 0.35 | 53.1 | 1.2 | 35.4 | 3.7 | Activity [8]: 49.7%; Papp at 100 ug/ml (in vitro): 23.1 ×10⁻⁶ cm/s; Activity [14]: inactive; Activity [15]: inactive; Activity [9]: 70.9%; viability at 10 µM (PC-12 [16]): 63.2%; Activity [17]: inactive; Activity [11]: 50.7%; viability at 1 µM (PC-12 [18]): 53.7%; Activity [19]: inactive
CN(C)C(=O)Oc1cccc(/C=C/C(=O)c2ccccc2O)c1 | 19.9 | 1.1 | 60.2 | 2.51 | 28.8 | 0.8 | –
